Source: ChEMBL document CHEMBL4049449, “Discovery of a Novel Class of Survival Motor Neuron 2 Splicing Modifiers for the Treatment of Spinal Muscular Atrophy” (J Med Chem, 2017)
In brackets after ≈: the same amount, converted by molar mass. Blank lines part the entries; values can stand above or below the compound they belong to.

Experiments:
Homo sapiens [1] = organism: Homo sapiens; test: Modulation of patient derived full length SMN2 pre mRNA splicing assessed as restoration of functional SMN2 to protein level
Mus musculus [2] = test: Induction of SMN protein levels in C/C-Allele SMA FVB mouse quadriceps muscle administered as po qd for 10 days measured 1 hr post last dose by HTRF assay; format: functional, organism-based
Method in brief: (§1)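 Adult C/C-allele SMA mice dosed orally once daily for 10 days at 1, 3 or 10 mg/kg. SMN protein in brain and quadriceps was expressed as % increase over vehicle-treated animals.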

[3] = Total AUC in neonatal wild type FVB mouse plasma at 3 mg/kg, ip qd for 10 days by LC-MS/MS analysis; format: ADME, organism-based; parameters: dose 3 mg/kg, route intraperitoneal, time AUCmax
Method in brief: (§2)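 Plasma AUC determined in a satellite group of neonatal (P10) wild-type mice dosed ip. Free AUC was calculated using the free fraction measured in serum from adult mice.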

Mus musculus [4] = test: Unbound AUC in neonatal […] FVB mouse plasma at 3 mg/kg, ip qd administered from postnatal day 3 to day 9 by LC-MS/MS analysis; format: ADME, organism-based; details: in vivo; method in brief: as §2
Mus musculus [5] = test: Induction of SMN protein levels in neonatal delta7 FVB mouse quadriceps muscle administered as ip qd from postnatal day 3 to day 9 measured 1 hr post last dose by HTRF assay relative to control; format: functional, organism-based
Mus musculus [6] = test: Induction of SMN protein levels in C/C-Allele SMA FVB mouse quadriceps muscle at 3 mg/kg, po qd for 10 days measured 1 hrs post last dose by HTRF assay relative to control; format: functional; method in brief: as §1
[7] = Fraction unbound in human plasma; format: ADME, cell-free
Mus musculus [8] = test: Induction of SMN protein levels in neonatal delta7 FVB mouse quadriceps muscle at 1 mg/kg, ip qd administered from postnatal day 3 to day 9 measured 1 hr post last dose by HTRF assay relative to control; format: functional
Salmonella typhimurium [9] = test: Genotoxicity in Salmonella typhimurium TA102 in presence of rat liver S9 fraction by Ames test; format: toxicity; details: salmonella enterica subsp. enterica serovar typhimurium
Method in brief: (§3)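 Ames plate incorporation: strains grown overnight at 37 °C in nutrient broth (TA102 with 0.3 μg/mL tetracycline). Compound at 20–2000 μg/plate in top agar with histidine/biotin, plus rat liver S9 mix (NADP, glucose 6-phosphate, KCl, MgCl2, pH 7.4 phosphate). Vogel–Bonner plates incubated 37 °C, 2 days; colonies counted by image analysis. Positive: dose-dependent ≥2-fold (TA1535, TA98) or ≥1.5-fold (TA97, TA100, TA102) rise over background.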

Salmonella typhimurium [10] = test: Genotoxicity in Salmonella typhimurium TA98 in presence of rat liver S9 fraction by Ames test; format: toxicity; details: salmonella enterica subsp. enterica serovar typhimurium; method in brief: as §3
Mus musculus [11] = test: Induction of SMN protein levels in neonatal delta7 FVB mouse brain at 3 mg/kg, ip qd administered from postnatal day 3 to day 9 measured 1 hr post last dose by HTRF assay relative to control; format: functional
Mus musculus [12] = test: Induction of SMN protein levels in neonatal delta7 FVB mouse quadriceps muscle at 0.3 mg/kg, ip qd administered from postnatal day 3 to day 9 measured 1 hr post last dose by HTRF assay relative to control; format: functional
[13] = Total AUC in wild type FVB mouse plasma at 10 mg/kg, po qd for 10 days by LC-MS/MS analysis; format: ADME, organism-based; parameters: dose 10 mg/kg, route oral, time AUCmax
Homo sapiens [14] = organism: Homo sapiens; test: Modulation of patient derived full length SMN2 pre mRNA splicing assessed as inclusion of exon 7
[15] = Fraction unbound in mouse plasma; format: ADME, cell-free
Mus musculus [16] = test: Induction of SMN protein levels in C/C-Allele SMA FVB mouse quadriceps muscle at 10 mg/kg, po qd for 10 days measured 1 hrs post last dose by HTRF assay relative to control; format: functional; method in brief: as §1
Mus musculus [17] = test: Induction of SMN protein levels in neonatal delta7 FVB mouse brain administered as ip qd from postnatal day 3 to day 9 measured 1 hr post last dose by HTRF assay relative to control; format: functional, organism-based
P-gp = test: Substrate activity at mouse P-gp assessed as efflux ratio; format: ADME; details: not told
[18] = Substrate activity at human P-gp; format: ADME
Mus musculus [19] = test: Induction of SMN protein levels in neonatal delta7 FVB mouse brain at 1 mg/kg, ip qd administered from postnatal day 3 to day 9 measured 1 hr post last dose by HTRF assay relative to control; format: functional
Mus musculus [20] = test: Induction of SMN protein levels in C/C-Allele SMA FVB mouse brain at 1 mg/kg, po qd for 10 days measured 1 hr post last dose by HTRF assay relative to control; format: functional; method in brief: as §1
Mus musculus [21] = test: Induction of SMN protein levels in neonatal delta7 FVB mouse quadriceps muscle at 3 mg/kg, ip qd administered from postnatal day 3 to day 9 measured 1 hr post last dose by HTRF assay relative to control; format: functional
Salmonella typhimurium [22] = test: Genotoxicity in Salmonella typhimurium TA100 in presence of rat liver S9 fraction by Ames test; format: toxicity; details: salmonella enterica subsp. enterica serovar typhimurium; method in brief: as §3
Mus musculus [23] = test: Induction of SMN protein levels in C/C-Allele SMA FVB mouse brain at 3 mg/kg, po qd for 10 days measured 1 hr post last dose by HTRF assay relative to control; format: functional; method in brief: as §1
Salmonella typhimurium [24] = test: Genotoxicity in Salmonella typhimurium TA1535 in presence of rat liver S9 fraction by Ames test; format: toxicity; details: salmonella enterica subsp. enterica serovar typhimurium; method in brief: as §3
[25] = Ratio of drug level in wild type FVB mouse brain to plasma at 10 mg/kg, po; format: ADME, organism-based; details: read-out: BPR
Mus musculus [26] = test: Induction of SMN protein levels in C/C-Allele SMA FVB mouse quadriceps muscle at 1 mg/kg, po qd for 10 days measured 1 hrs post last dose by HTRF assay relative to control; format: functional; method in brief: as §1
Mus musculus [27] = test: Induction of SMN protein levels in C/C-Allele SMA FVB mouse brain administered as po qd for 10 days measured 1 hr post last dose by HTRF assay; format: functional, organism-based; method in brief: as §1
Salmonella typhimurium [28] = test: Genotoxicity in Salmonella typhimurium TA97 in presence of rat liver S9 fraction by Ames test; format: toxicity; details: salmonella enterica subsp. enterica serovar typhimurium; method in brief: as §3
Mus musculus [29] = test: Induction of SMN protein levels in C/C-Allele SMA FVB mouse brain at 10 mg/kg, po qd for 10 days measured 1 hr post last dose by HTRF assay relative to control; format: functional; method in brief: as §1
Mus musculus [30] = test: Induction of SMN protein levels in neonatal delta7 FVB mouse brain at 0.3 mg/kg, ip qd administered from postnatal day 3 to day 9 measured 1 hr post last dose by HTRF assay relative to control; format: functional
Mus musculus [31] = test: Unbound AUC in C/C-Allele SMA FVB mouse plasma at 10 mg/kg, po qd for 10 days by LC-MS/MS analysis; format: ADME, organism-based; details: in vivo, 240 h
[32] = Octanol-phosphate buffer partition co-efficient, log D of the compound at pH 7.4 after 24 hrs by shake flask method; format: physicochemical
Method in brief: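 CAMDIS shake-flask variant: PVDF membranes impregnated with 1-octanol dipped in 25 mM phosphate buffer pH 7.4 containing compound, shaken 24 h at 23 °C. Two octanol/water ratios were run for hydrophilic or lipophilic compounds. Aqueous concentration was measured by LC/MS with and without octanol, and log D was calculated from the difference and the phase ratio.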

Cytochrome P450 3A4 = Cytochrome P450 3A4 (Homo sapiens, UniProt P08684); test: Inhibition of CYP3A4 (unknown origin); format: ADME
Chain of Cytochrome P450 3A4 (P08684 whole entry): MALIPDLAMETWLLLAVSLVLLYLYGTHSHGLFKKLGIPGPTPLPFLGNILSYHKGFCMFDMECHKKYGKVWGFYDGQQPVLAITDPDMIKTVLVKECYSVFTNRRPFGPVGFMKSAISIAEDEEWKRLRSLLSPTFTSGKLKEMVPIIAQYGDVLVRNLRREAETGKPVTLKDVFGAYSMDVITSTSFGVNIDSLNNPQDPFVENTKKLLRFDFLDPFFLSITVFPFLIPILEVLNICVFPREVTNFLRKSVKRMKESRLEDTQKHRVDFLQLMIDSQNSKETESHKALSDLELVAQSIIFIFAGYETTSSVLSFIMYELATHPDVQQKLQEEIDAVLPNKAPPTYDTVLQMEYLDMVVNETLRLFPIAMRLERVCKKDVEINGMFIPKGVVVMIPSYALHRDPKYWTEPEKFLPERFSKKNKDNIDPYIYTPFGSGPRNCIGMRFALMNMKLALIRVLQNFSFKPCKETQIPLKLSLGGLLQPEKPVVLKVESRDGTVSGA

Plasma [33] = test: Drug metabolism in mouse plasma assessed as amide bond hydrolysis at 1 uM after 15 to 300 mins by LC-MS/MS analysis; format: ADME, cell-free
[34] = Glutathione reactivity assessed as GSH adduct formation
hERG (KCNH2) = hERG (KCNH2) (Homo sapiens, UniProt Q12809); test: Inhibition of human ERG channel
Chain of hERG (KCNH2) (Q12809 whole entry): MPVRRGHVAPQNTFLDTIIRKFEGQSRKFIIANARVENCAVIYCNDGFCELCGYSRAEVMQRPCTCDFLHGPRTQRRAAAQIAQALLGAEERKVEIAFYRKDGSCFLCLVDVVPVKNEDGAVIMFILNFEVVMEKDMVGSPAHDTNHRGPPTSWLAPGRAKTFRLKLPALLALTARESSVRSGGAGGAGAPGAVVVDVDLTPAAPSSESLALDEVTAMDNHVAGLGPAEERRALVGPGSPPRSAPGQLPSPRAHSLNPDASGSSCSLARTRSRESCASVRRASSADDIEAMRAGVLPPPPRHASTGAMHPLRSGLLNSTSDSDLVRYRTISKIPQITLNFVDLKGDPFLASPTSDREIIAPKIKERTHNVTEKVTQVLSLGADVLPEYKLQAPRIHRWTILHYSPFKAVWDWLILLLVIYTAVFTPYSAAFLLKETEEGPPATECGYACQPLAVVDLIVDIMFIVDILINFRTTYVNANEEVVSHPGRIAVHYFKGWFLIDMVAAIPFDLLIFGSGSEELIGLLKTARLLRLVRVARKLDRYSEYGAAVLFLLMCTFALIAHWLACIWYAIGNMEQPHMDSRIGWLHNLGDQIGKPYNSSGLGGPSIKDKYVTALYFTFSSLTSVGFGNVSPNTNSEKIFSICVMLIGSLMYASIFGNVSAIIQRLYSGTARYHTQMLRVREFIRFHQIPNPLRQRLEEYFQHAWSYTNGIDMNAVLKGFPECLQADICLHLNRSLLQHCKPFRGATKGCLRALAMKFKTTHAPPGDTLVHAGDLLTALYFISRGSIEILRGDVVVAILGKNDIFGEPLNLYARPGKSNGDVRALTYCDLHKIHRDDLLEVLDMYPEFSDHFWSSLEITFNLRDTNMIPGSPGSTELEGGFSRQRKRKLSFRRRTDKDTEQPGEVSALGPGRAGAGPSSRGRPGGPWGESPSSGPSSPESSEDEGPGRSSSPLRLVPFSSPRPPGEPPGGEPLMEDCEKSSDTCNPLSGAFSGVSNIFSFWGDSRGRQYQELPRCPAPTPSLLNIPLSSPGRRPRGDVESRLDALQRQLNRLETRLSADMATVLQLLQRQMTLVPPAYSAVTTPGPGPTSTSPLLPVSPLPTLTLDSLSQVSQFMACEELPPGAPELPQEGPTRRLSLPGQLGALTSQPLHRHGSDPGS

Cytochrome P450 2C9 = Cytochrome P450 2C9 (Homo sapiens, UniProt P11712); test: Inhibition of CYP2C9 (unknown origin); format: ADME
Chain of Cytochrome P450 2C9 (P11712 whole entry): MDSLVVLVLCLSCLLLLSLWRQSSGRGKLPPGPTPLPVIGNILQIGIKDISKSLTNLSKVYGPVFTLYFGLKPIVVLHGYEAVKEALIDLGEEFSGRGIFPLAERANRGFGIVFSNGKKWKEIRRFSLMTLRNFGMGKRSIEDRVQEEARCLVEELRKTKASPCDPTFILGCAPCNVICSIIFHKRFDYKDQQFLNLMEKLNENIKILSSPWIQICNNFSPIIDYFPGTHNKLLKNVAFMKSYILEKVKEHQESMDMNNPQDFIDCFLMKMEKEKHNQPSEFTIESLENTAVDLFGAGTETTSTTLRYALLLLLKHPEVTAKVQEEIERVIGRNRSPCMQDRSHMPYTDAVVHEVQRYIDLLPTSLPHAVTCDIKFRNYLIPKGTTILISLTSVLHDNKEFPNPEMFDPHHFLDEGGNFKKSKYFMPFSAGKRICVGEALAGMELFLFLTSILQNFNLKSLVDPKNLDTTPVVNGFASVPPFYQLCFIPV

Plasma [35] = test: Drug metabolism in human plasma assessed as amide bond hydrolysis at 1 uM after 15 to 300 mins by LC-MS/MS analysis; format: ADME, cell-free
Plasma [36] = test: Drug metabolism in rat plasma assessed as amide bond hydrolysis at 1 uM after 15 to 300 mins by LC-MS/MS analysis; format: ADME, cell-free
Cytochrome P450 2D6 = Cytochrome P450 2D6 (Homo sapiens, UniProt P10635); test: Inhibition of CYP2D6 (unknown origin); format: ADME
Chain of Cytochrome P450 2D6 (P10635 whole entry): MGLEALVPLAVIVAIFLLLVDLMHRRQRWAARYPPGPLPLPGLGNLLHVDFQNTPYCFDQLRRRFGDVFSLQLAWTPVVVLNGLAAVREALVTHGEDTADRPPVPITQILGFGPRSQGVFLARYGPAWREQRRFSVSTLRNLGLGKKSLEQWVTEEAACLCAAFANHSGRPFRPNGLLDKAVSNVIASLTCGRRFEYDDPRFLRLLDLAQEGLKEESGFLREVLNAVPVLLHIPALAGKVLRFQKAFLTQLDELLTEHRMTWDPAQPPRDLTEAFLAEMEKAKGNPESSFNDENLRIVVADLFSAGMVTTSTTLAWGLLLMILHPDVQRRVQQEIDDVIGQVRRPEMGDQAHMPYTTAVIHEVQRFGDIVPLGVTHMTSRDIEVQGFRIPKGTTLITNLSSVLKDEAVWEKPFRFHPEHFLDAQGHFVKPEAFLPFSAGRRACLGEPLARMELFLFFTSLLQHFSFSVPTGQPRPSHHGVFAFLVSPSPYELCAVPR

[37] = Stability at various pH levels assessed as amide bond hydrolysis; format: physicochemical
[38] = Solubility of the compound in phosphate buffer solution at pH 6.5 by HPLC-UV analysis; format: physicochemical
Method in brief: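 Lysa: duplicate samples from 10 mM DMSO stocks, DMSO evaporated, residue taken up in 0.05 M phosphate buffer pH 6.5, stirred 1 h, shaken 2 h, left overnight, filtered. Filtrate and its 1/10 dilution were read by direct UV or HPLC-UV against a four-point calibration; range 0–666 μg/mL for MW 500.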

[39] = Permeability of the compound by PAMPA; format: physicochemical; details: read-out: permeability
Method in brief: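 Parallel artificial membrane permeability: phospholipid-coated filter plate sandwiched between donor compound/buffer and acceptor buffer. Donor concentration at start was compared with donor and acceptor concentrations at end time, giving Pe (10−6 cm/s); membrane retention was also determined.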

EC1.5 (Homo sapiens [1]): 98 nM
AUC at 240 h [3]: 3900 ng·h/mL
fAUC (Mus musculus [4]): 790 ng·h/mL
fraction unbound [7]: 0.186
AUC at 240 h [13]: 7900 ng·h/mL
EC1.5 (Homo sapiens [14]): 52 nM
fraction unbound [15]: 0.197
efflux ratio (P-gp): 4.1
Activity [18]: Not Active
Kp [25]: 3.4
fAUC (Mus musculus [31]): 1580 ng·h/mL
Compound: Cc1cn2cc(NC(=O)c3ccc(N4CCNC(C)C4)cc3F)nc2c(C)n1 (stereo unspecified)
Activity (Mus musculus [2]): Dose-dependent effect
Activity (Mus musculus [5]): Dose-dependent effect
Activity (Mus musculus [6]): 54%
Activity (Mus musculus [8]): 24%
Activity (Salmonella typhimurium [9]): Toxic
Activity (Salmonella typhimurium [10]): Toxic
Activity (Mus musculus [11]): 150%
Activity (Mus musculus [12]): 14%
Activity (Mus musculus [16]): 152%
Activity (Mus musculus [17]): Dose-dependent effect
Activity (Mus musculus [19]): 75%
Activity (Mus musculus [20]): 0%
Activity (Mus musculus [21]): 140%
Activity (Salmonella typhimurium [22]): Toxic
Activity (Mus musculus [23]): 24%
Activity (Salmonella typhimurium [24]): Toxic
Activity (Mus musculus [26]): 13%
Activity (Mus musculus [27]): Dose-dependent effect
Activity (Salmonella typhimurium [28]): Toxic
Activity (Mus musculus [29]): 102%
Activity (Mus musculus [30]): 24%

logD at 24 h [32]: 2
IC50 (Cytochrome P450 3A4): > 50 µM
EC1.5 (Homo sapiens [1]): 3950 nM
Stability (Plasma [33]): Stable
IC50 (Cytochrome P450 2C9): > 50 µM
Stability (Plasma [35]): Stable
EC1.5 (Homo sapiens [14]): 660 nM
Stability (Plasma [36]): Stable
IC50 (Cytochrome P450 2D6): > 50 µM
Stability [37]: Stable
solubility [38]: 111 µg/mL (≈ 305 µM)
Papp [39]: 2.38 ×10⁻⁶ cm/s
Compound: Cc1cn2cc(NC(=O)c3ccc(N4CCN(C)CC4)cc3)nc2c(C)n1
Stability [34]: Stable
IC20 (hERG (KCNH2)): > 10 µM
Activity (Salmonella typhimurium [9]): Non-Toxic
Activity (Salmonella typhimurium [10]): Non-Toxic
Activity (Salmonella typhimurium [22]): Non-Toxic
Activity (Salmonella typhimurium [24]): Non-Toxic
Activity (Salmonella typhimurium [28]): Non-Toxic
